# Measured values from ChEMBL document CHEMBL2413060, “Synthesis, biological evaluation and molecular docking studies of some pyrimidine derivatives” (2013).
# Assays:
# Type in all cases: functional
# Pseudomonas aeruginosa [1] = assay: Antibacterial activity against Pseudomonas aeruginosa ATCC 9027 after 24 hrs by two-fold serial dilution method relative to ofloxacin
# Shigella flexneri [2] = assay: Antibacterial activity against Shigella flexneri ATCC 15391 after 24 hrs by two-fold serial dilution method relative to ofloxacin
# Shigella flexneri [3] = assay: Antibacterial activity against Shigella flexneri ATCC 15391 after 24 hrs by two-fold serial dilution method; details: ATCC 15391, 24 h
# Procedure, shortened: (§1)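 Two-fold serial broth dilution in sterile nutrient broth at 500, 250, 125, 62.5, 31.25, 15.63, 7.82 and 3.91 µg/ml, with dimethylformamide ≤2.5%. Organisms were pre-grown 24 h in broth, and 0.1 ml inoculum was added per 5 ml tube. Tubes were incubated at 37°C, 24 h for bacteria and 48 h for fungi. MIC was taken as the lowest concentration giving no turbidity.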
# Pseudomonas aeruginosa [4] = assay: Antibacterial activity against Pseudomonas aeruginosa ATCC 9027 after 24 hrs by two-fold serial dilution method; details: ATCC 9027, 24 h; procedure, shortened: as §1
# Candida albicans [5] = assay: Antifungal activity against Candida albicans ATCC 2091 assessed as diameter of inhibition zone at 1 mg/ml after 48 hrs by cup diffusion method (reference value: 22 mm); details: ATCC 2091, 48 h, read-out: DIZ
# Shigella flexneri [6] = assay: Antibacterial activity against Shigella flexneri ATCC 15391 assessed as diameter of inhibition zone at 1 mg/ml after 24 hrs by cup diffusion method (reference value: 17 mm); details: ATCC 15391, 24 h, read-out: DIZ
# Staphylococcus aureus [7] = assay: Antibacterial activity against Staphylococcus aureus ATCC 6538P assessed as diameter of inhibition zone at 1 mg/ml after 24 hrs by cup diffusion method (reference value: 15 mm); details: read-out: DIZ
# Pseudomonas aeruginosa [8] = assay: Antibacterial activity against Pseudomonas aeruginosa ATCC 9027 assessed as diameter of inhibition zone at 1 mg/ml after 24 hrs by cup diffusion method (reference value: 16 mm); details: ATCC 9027, 24 h, read-out: DIZ
# HOP-62 = assay: Cytotoxicity against human HOP62 cells assessed as growth inhibition at 10 uM; details: read-out: GI
# Staphylococcus aureus [9] = assay: Antibacterial activity against Staphylococcus aureus ATCC 6538P after 24 hrs by two-fold serial dilution method; procedure, shortened: as §1
# HOP-92 = assay: Cytotoxicity against human HOP92 cells assessed as growth inhibition at 10 uM; details: read-out: GI
# Candida albicans [10] = assay: Antifungal activity against Candida albicans ATCC 2091 after 48 hrs by two-fold serial dilution method; details: ATCC 2091, 48 h; procedure, shortened: as §1
# Candida albicans [11] = assay: Antifungal activity against Candida albicans ATCC 2091 after 48 hrs by two-fold serial dilution method relative to clotrimazole
# NCI/ADR-RES = assay: Cytotoxicity against human NCI/ADR-RES cells assessed as growth inhibition at 10 uM; details: read-out: GI
# Procedure, shortened: (§2)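 Single-dose screen on human tumour cell lines. Growth of treated cells is expressed as percent of untreated growth, plotted as a mean graph, and reported as percent growth inhibition.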
# HCC 2998 = assay: Cytotoxicity against human HCC2998 cells assessed as growth inhibition at 10 uM; details: read-out: GI
# SK-MEL-2 = assay: Cytotoxicity against human SK-MEL-2 cells assessed as growth inhibition at 10 uM; details: read-out: GI; procedure, shortened: as §2
Structure (SMILES),MIC (Shigella flexneri [3]) [µg/mL],MIC (Pseudomonas aeruginosa [4]) [µg/mL],zone of inhibition at 1000 µg/mL (Candida albicans [5]) [mm],zone of inhibition at 1000 µg/mL (Shigella flexneri [6]) [mm],zone of inhibition at 1000 µg/mL (Staphylococcus aureus [7]) [mm],zone of inhibition at 1000 µg/mL (Pseudomonas aeruginosa [8]) [mm],also measured
N#Cc1c(N2CCN(Cc3ccccc3)CC2)nc(=S)[nH]c1-c1ccccc1,125,125,22,20,15,18,Activity (Pseudomonas aeruginosa [1]): 60%; Activity (Shigella flexneri [2]): 60%
Cn1c(N2CCN(Cc3ccccc3)CC2)nc(-c2ccco2)c(C#N)c1=O,,,22,17,15,17,
COc1ccc(NC(=O)CSc2nc(-c3ccccc3)c(C#N)c(=O)[nH]2)cc1,125,,22,20,15,16,Activity (Shigella flexneri [2]): 60%
N#Cc1c(Cl)nc(=S)[nH]c1-c1ccco1,,62.5,22,17,15,18,inhibition of growth at 10 µM (HOP-62): 49.6%
N#Cc1c(N2CCCCC2)nc(=S)[nH]c1-c1ccco1,,,22,17,18,16,MIC (Staphylococcus aureus [9]): 125 µg/mL
N#Cc1c(Cl)nc(=S)[nH]c1-c1ccccc1,125,125,22,22,15,18,inhibition of growth at 10 µM (HOP-92): 48.5%; inhibition of growth at 10 µM (HOP-62): 47.4%
N#Cc1c(-c2ccccc2)nc(SCC2CO2)[nH]c1=O (stereo not given),125,,22,22,15,16,inhibition of growth at 10 µM (HOP-92): 41.5%
N#Cc1c(N2CCOCC2)nc(=S)[nH]c1-c1ccc([N+](=O)[O-])cc1,,,22,18,15,16,
N#Cc1c(Cl)nc(=S)[nH]c1-c1ccc([N+](=O)[O-])cc1,,,22,17,15,16,
COc1ccc(NC(=O)CSc2nc(-c3ccco3)c(C#N)c(=O)[nH]2)cc1,125,,23,20,15,16,Activity (Shigella flexneri [2]): 60%
N#Cc1c(-c2ccco2)nc(SCC(O)CN2CCOCC2)[nH]c1=O (stereo not given),,,22,18,15,16,
CC1(C)S[C@@H]2[C@H](NC(=O)[C@H](N)c3ccccc3)C(=O)N2[C@H]1C(=O)O [AMPICILLIN],,,,22,41,16,MIC (Staphylococcus aureus [9]): 3.91 µg/mL
Clc1ccccc1C(c1ccccc1)(c1ccccc1)n1ccnc1 [CLOTRIMAZOLE],,,40,,,,MIC (Candida albicans [10]): 12.5 µg/mL
CCN(CC)CCSc1nc(-c2ccccc2)c(C#N)c(=O)[nH]1,125,125,25,21,18,18,Activity (Pseudomonas aeruginosa [1]): 50%; Activity (Shigella flexneri [2]): 60%; MIC (Candida albicans [10]): 125 µg/mL; Activity (Candida albicans [11]): 62%; MIC (Staphylococcus aureus [9]): 3.91 µg/mL; inhibition of growth at 10 µM (NCI/ADR-RES): 42%; inhibition of growth at 10 µM (HCC 2998): 107%
Cn1c(-n2[nH]c3c(c2=O)C(=O)CC(=O)O3)nc(-c2ccco2)c(C#N)c1=O,,,22,17,15,16,
Cn1c(N2CCCCC2)nc(-c2ccco2)c(C#N)c1=O,,,22,19,15,16,inhibition of growth at 10 µM (SK-MEL-2): 70.7%
N#Cc1c(-c2ccco2)nc(SCC2CO2)[nH]c1=O (stereo not given),125,125,25,24,18,18,Activity (Pseudomonas aeruginosa [1]): 50%; Activity (Shigella flexneri [2]): 60%; MIC (Candida albicans [10]): 125 µg/mL; Activity (Candida albicans [11]): 62%; MIC (Staphylococcus aureus [9]): 125 µg/mL
N#Cc1c(N2CCN(Cc3ccccc3)CC2)nc(=S)[nH]c1-c1ccco1,,125,29,17,18,20,MIC (Candida albicans [10]): 125 µg/mL; Activity (Candida albicans [11]): 75%; MIC (Staphylococcus aureus [9]): 3.91 µg/mL
N#Cc1c(N2CCCCC2)nc(=S)[nH]c1-c1ccc([N+](=O)[O-])cc1,125,,22,23,15,17,Activity (Pseudomonas aeruginosa [1]): 60%; Activity (Shigella flexneri [2]): 60%
N#Cc1c(-c2ccc([N+](=O)[O-])cc2)nc(SCC2CO2)[nH]c1=O (stereo not given),,,22,17,15,17,
Cn1c(=O)c(C#N)c(-c2ccccc2)n2c(CC#N)nnc12,,,22,19,15,17,
N#Cc1c(N2CCN(Cc3ccccc3)CC2)nc(=S)[nH]c1-c1ccc([N+](=O)[O-])cc1,,,22,17,15,16,inhibition of growth at 10 µM (HCC 2998): 71.8%
N#Cc1c(-c2ccco2)nc(SCC(O)CN2CCOCC2)nc1N1CCOCC1 (stereo not given),,125,25,17,15,18,MIC (Candida albicans [10]): 125 µg/mL; Activity (Candida albicans [11]): 60%
N#Cc1c(Cl)nc(SCC2CO2)nc1-c1ccco1 (stereo not given),,,22,18,15,17,
N#Cc1c(-c2ccccc2)nc(SCC(O)CN2CCOCC2)[nH]c1=O (stereo not given),,,22,18,15,16,
CC1COc2c(N3CCN(C)CC3)c(F)cc3c(=O)c(C(=O)O)cn1c23 (stereo not given) [OFLOXACIN],7.81,1.95,,32,43,43,
N#Cc1c(-c2ccco2)nc(SCC2CO2)nc1N1CCOCC1 (stereo not given),,,22,17,15,16,
CCOC(=O)CC(=N)N(NC(=O)CC#N)c1nc(-c2ccccc2)c(C#N)c(=O)n1C,,125,,,,,MIC (Candida albicans [10]): 125 µg/mL; Activity (Candida albicans [11]): 60%
Cn1c(-n2[nH]c3c(c2=O)C(=O)CC(=O)O3)nc(-c2ccccc2)c(C#N)c1=O,,125,22,17,15,19,
